High-throughput results as filed in PubChem.
Only some compounds are listed: those with a hit (about 3.1% of all), similar ones and a draw of the others.
hERG protect: hERG rescue from dofetilide block, primary screen, cell-based, CHO-hERG, FluxOR thallium flux, dofetilide IC70; activation (rescue from dofetilide block), less the hit threshold, % at 10 µM; dofetilide IC70 present; Voltage-gated inwardly rectifying potassium channel KCNH2 (Homo sapiens), Q12809; AID 1511, 2009; 310,000 tested, 0.51% active;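 active means activation above the mean of controls blocked by dofetilide plus 5 SD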;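 further: thallium influx through hERG after potassium depolarization seen as dye fluorescence rise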
KCNK9 inh: KCNK9 potassium channel inhibitors, primary screen, HEK293 cells, thallium flux; Potassium channel subfamily K member 9 (Homo sapiens), Q9NPC2; AID 488922, 2010; 310,000 tested, 1.2% active; FluxOR thallium flux fluorescence; active compounds read low; B-score at 10 µM;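 active means ratio B-score over 3 SD below the library mean, with starting fluorescence within 5 SD of its mean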;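 further: negative B-score means less thallium flux so channel inhibition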
KCNQ1 block: inhibitors of human KCNQ1 channel, primary screen, cell-based, thallium flux, high-throughput | CHO-K1 KCNQ1, FluxOR thallium flux fluorescence; active compounds read high | Potassium voltage-gated channel subfamily KQT member 1 (Homo sapiens), P51787 | 310,000 tested, 1.3% active | AID 2642, 2010 | B-score at 10 µM;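 active means compounds whose thallium flux B-score, printed positive for inhibition, exceeds three library SD while starting fluorescence stays within three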;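 further: channel opened by potassium depolarization with thallium stimulus after 20 min compound exposure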
KCNK3 block: human KCNK3 channel inhibitors, primary screen, CHO cells, FluxOR thallium flux, B-score; AID 602410, 2012; 340,000 tested, 0.84% active; Potassium channel subfamily K member 3 (Homo sapiens), O14649; B-score at 10 µM; FluxOR fluorescence; active compounds read low;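 active means B-score under library mean minus 4 SD, starting fluorescence ratio at most library mean plus 5 SD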;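 further: more negative B-score means stronger inhibition of thallium flux through KCNK3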
Target sequence (O14649 whole entry, looked up): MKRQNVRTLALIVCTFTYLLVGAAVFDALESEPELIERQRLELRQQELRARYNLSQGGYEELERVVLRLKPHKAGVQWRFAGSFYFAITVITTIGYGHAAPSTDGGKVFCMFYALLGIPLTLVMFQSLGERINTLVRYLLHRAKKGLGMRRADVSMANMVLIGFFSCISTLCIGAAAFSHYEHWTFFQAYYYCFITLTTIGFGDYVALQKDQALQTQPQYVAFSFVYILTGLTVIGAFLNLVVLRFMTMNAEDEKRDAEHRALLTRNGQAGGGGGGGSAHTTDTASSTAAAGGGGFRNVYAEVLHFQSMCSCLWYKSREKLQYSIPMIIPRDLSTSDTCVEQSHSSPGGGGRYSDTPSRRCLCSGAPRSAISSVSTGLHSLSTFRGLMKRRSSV
KCNQ1 pot: potentiators or activators of KCNQ1 channel, primary screen, cell-based, thallium flux, high-throughput | Potassium voltage-gated channel subfamily KQT member 1 (Homo sapiens), P51787 | CHO-K1 KCNQ1, thallium flux FluxOR fluorescence; active compounds read high | B-score at 10 µM | 310,000 tested, 0.35% active;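 active means fluorescence ratio B-score, a plate-corrected score, at least three library SD, with initial intensity B-score within 5 SD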
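Test system: CHO-K1 cells stably expressing KCNQ1 / Medium: assay buffer / Also added: depolarizing K+/Tl+ stimulus, K2SO4 and Tl2SO4 each 12.5 mM in 5x stock / Incubation: 90 min dye loading and 20 min compound exposure, both at room temperature / Signal: thallium influx via FluxOR fluorescence, kinetic imaging / Evaluation: B score of baseline-normalized fluorescence ratio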
* = called active by the depositor; i = inactive; x = no result given.

SMILES | hERG protect | KCNK9 inh | KCNQ1 block | KCNK3 block | KCNQ1 pot
Cc1cc(C(C)(C)C)oc1C(=O)N(CC(=O)NC1CCCC1)c1cccc(C(F)(F)F)c1 | 0 | -8* | i | -9* | i
COc1ccccc1CNC(=O)CN1C(=O)NC2(CCCCCCC2)C1=O | x | x | x | i | x
O=C(Cc1ccccc1)Nc1ccc(NC(=O)c2cccc(Cl)c2)cc1 | -2 | i | i | i | i
CC(OC(=O)CN1C(=O)NC2(CCCCC2C)C1=O)c1ccccc1 (stereo unspecified) | x | x | x | i | x
O=[N+]([O-])c1cc([N+](=O)[O-])c2cccnc2c1Oc1ccccc1O | -40 | i | 8* | i | i
C#CCN(Cc1ccco1)C(=O)c1ccc(OC2CCN(Cc3ccccn3)CC2)cc1 | -4 | i | i | i | i
CCc1ccccc1OCC(=O)OCC(=O)Nc1cc(C)on1 | x | x | x | i | x
CNc1nc(NCc2ccccc2)c2ccccc2n1 | -8 | i | i | i | i
O=c1c(/C=C(\O)c2ccc(F)cc2)nc2ccccc2n1-c1ccccc1 | -2 | i | 6* | i | i
COc1ccc(N2CCN(C(=O)c3ccccc3)CC2)c([N+](=O)[O-])c1 | -2 | i | i | i | i
O=C(NC(=S)Nc1ccccc1N1CCCC1)c1ccc([N+](=O)[O-])cc1 | 8.1* | i | i | i | 8*
COc1cc(C(C)=O)ccc1OCC(=O)Nc1ccccc1N1CCCC1 | -22 | i | i | i | i
C=CCn1c(=S)[nH]c2nc3c(cc2c1=O)CCCC3 | 5.9* | i | i | i | 9*
Oc1c(/C=N/c2ccccn2)sc2ccccc12 | -9 | i | i | i | 11*
O=C(NCc1ccc(Cl)cc1)c1n[nH]c([N+](=O)[O-])c1Cl | -11 | i | 6* | i | i
CCOC(=O)c1sc2nc(Cc3ccc(Cl)cc3)[nH]c(=S)c2c1C | 75* | i | i | i | 46*
CSc1nc(N)nc(SCC(=O)C23CC4CC(CC(C4)C2)C3)c1C#N | -16 | -7.5* | i | i | i
CC1CCC(C(C)C)C(OC(=O)C[n+]2cc(-c3ccc(Cl)cc3)n3c2CCCCC3)C1 (stereo unspecified) | -25 | i | 6* | -9.8* | i
COc1ccc(/C=C2\CN(Cc3ccccc3)C/C(=C\c3ccc(OC)cc3OC)C2=O)c(OC)c1 | -22 | i | i | i | i
O=C(COC(=O)Cc1c(F)cccc1Cl)NC(=O)Nc1ccccc1F | x | x | x | i | x
CSc1ccc(Cl)c(C(=O)OCC(=O)N2CCN(c3ccccc3)CC2)c1 | x | x | x | i | x
Cc1ccc(N2C(=O)CSC2c2ccc3c(c2)OCO3)cc1 (stereo unspecified) | -8 | i | i | i | i
CCOc1ccccc1C(=O)NC1CC2CCCC(C1)N2Cc1nnnn1Cc1ccco1 (stereo unspecified) | 22* | i | i | i | i
CCOc1ccccc1NC(=O)CN1C(=O)NC(Cc2c[nH]c3ccccc23)C1=O (stereo unspecified) | x | x | x | i | x
COc1ccc(OCCNc2cc(N3CCCCC3)ccc2[N+](=O)[O-])cc1 | 0 | i | i | i | i
SMILES | hERG protect | KCNK9 inh | KCNQ1 block | KCNK3 block | KCNQ1 pot
Cc1ccc(S(=O)(=O)c2c(N)n(Cc3ccco3)c3nc4ccccc4nc23)cc1C | -11 | i | 14* | i | i
COc1ccc(S(=O)(=O)N2CCCCCC2)cc1C(=O)OCc1cccc(OC)c1OC | -16 | i | i | i | i
CCOC(=O)c1c(C)n(-c2ccc(C)cc2)c2ccc(OCC(O)CNCC3CCCO3)cc12 (stereo unspecified) | -42 | i | 7* | i | i
Cc1ccc(-n2ncc3c(NNC(=O)c4cccs4)ncnc32)cc1 | 5.7* | i | i | i | i
COc1ccc(C(=O)/C(C#N)=N/Nc2ccc([N+](=O)[O-])cc2)cc1 | -10 | i | 6* | i | i
Cc1ccc(NC(=O)CCc2c(C)nc3ncnn3c2C)cc1 | -12 | i | i | i | i
COc1ccccc1C(=O)NCC(=O)NCCc1ccc(Cl)cc1 | -5 | i | i | i | i
COc1ccc(-c2cn(-c3ccc(OC)cc3)c3[n+]2-c2ccccc2CC3)cc1 | -18 | i | 6* | i | i
Cc1ccccc1C(=O)Nc1c2c(nn1C(C)(C)C)CS(=O)(=O)C2 | -7 | i | i | i | i
CCN(C(=O)COC(=O)C1=COCCO1)c1c(N)n(Cc2ccccc2)c(=O)[nH]c1=O | x | x | x | i | x
CC(=O)NCCOC(=O)Nc1sc(=S)n(C)c1C | -8 | i | 8* | i | i
CSc1nnc(-c2cc(-c3ccc(C)cc3)nc3ccccc23)o1 | -14 | -7.4* | i | i | i
Nc1ccc2c(c1)C(=O)C(=O)c1ccccc1-2 | 6.9* | i | i | i | i
COc1ccc2c(c1)O[C@@H](c1cccc(C(F)(F)F)c1)[C@H](OC(=O)NCCc1ccc(OC)c(OC)c1)C2=O | 8.4* | i | i | x | 8*
O=[N+]([O-])c1ccc(Oc2ccc(S(=O)(=O)Nc3ccccc3)cc2)cc1 | -8 | i | i | i | i
C=CCn1c(=S)[nH]c2sc3c(c2c1=O)CCC3 | 16* | i | i | i | i
C=CCC(O)(CC=C)CNC(=O)C1CCC(=O)N(CCCc2ccccc2)C1 (stereo unspecified) | 6.7* | i | i | i | i
CCNc1ccc(C(=O)N/N=C/c2c(C)nn(-c3ccccc3)c2N2CCCC2)cc1[N+](=O)[O-] | -7 | i | 6* | i | i
CCC(OC(=O)c1cccs1)C(=O)NCc1ccco1 (stereo unspecified) | 51* | i | i | i | i
COc1ccc(C(=O)Nc2oc(-c3ccccc3)c(-c3ccccc3)c2C#N)cc1 | -16 | i | 7* | i | i
O=C(CN1C(=O)C2CCCCC2C1=O)OCC(=O)c1ccc(F)cc1 (stereo unspecified) | x | x | x | i | x
COc1ccc(-c2nn(-c3ccccc3)cc2/C=N/NC(=O)c2ccc(Br)o2)cc1 | -14 | -6.7* | 11* | -9.6* | i
COc1cccc(C(C)NC(=O)Nc2cccc(C(F)(F)F)c2)c1 (stereo unspecified) | -7 | -6.8* | i | i | i
Cc1cc(C)cc(OCC(=O)NNC(=O)c2cc3ccccc3o2)c1 | 0 | i | i | i | 8*
CCOC(=O)C1=C(CC)Nc2ccccc2N=C1NC(=O)c1cc(C)on1 | x | x | x | i | x
CN1/C(=C\C=C(/C#N)C(=O)Nc2ccc(Cl)cc2)C(C)(C)c2ccccc21 | -18 | i | i | i | i
